Data set [1] relates to Mus musculus. The data set can be described thus: Toxicity in male CDF1 mouse allografted with mouse P388 cells assessed as animal survival at 100 mg/kg, ip administered daily for 9 days as saline with Tween-80 solution starting 24 hrs after tumor inoculation. It counts as organism-based. More on the design: dose 100 mg/kg, route intraperitoneal. The conditions noted are these: in vivo. In short, it runs like this: (§1)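 P-388 leukemia ascitic fluid implanted ip. Compound dosed ip in saline with Tween-80 vehicle, once daily for nine doses from 24 h after tumor inoculation. Acute toxicity scored as toxicity-day survivors per group. Survival was followed up to 30 days, with 30-day survival counted as "cure". Follows NCI screening protocols.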

In data set [2] the test system is Mus musculus. Briefly: Toxicity in male CDF1 mouse allografted with mouse P388 cells assessed as animal survival at 400 mg/kg, ip administered daily for 9 days as saline with Tween-80 solution starting 24 hrs after tumor inoculation. The conditions noted are these: in vivo. More on the design: dose 400 mg/kg, route intraperitoneal. It counts as organism-based. The procedure, abridged: as §1

In data set [3] the test system is Mus musculus. The data set can be described thus: Toxicity in male CDF1 mouse allografted with mouse P388 cells assessed as animal survival at 200 mg/kg, ip administered daily for 9 days as saline with Tween-80 solution starting 24 hrs after tumor inoculation. It counts as organism-based. More on the design: dose 200 mg/kg, route intraperitoneal. The conditions noted are these: in vivo. The procedure, abridged: as §1

In data set [4] the test system is P388. The data set can be described thus: Antitumor activity against mouse P388 cells allografted in female CDF1 mouse assessed as disease cures by measuring 30-days host survival at 100 mg/kg, ip administered daily for 9 days as saline with Tween-80 solution starting 24 hrs after tumor inoculation relative to control. It counts as functional. The conditions noted are these: route intraperitoneal. The procedure, abridged:
(§2)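 P388 ascitic cell inoculum given ip to CDF1 mice of the sex in each line. Nine daily ip doses in saline with Tween-80 as vehicle, starting 24 h after inoculation. Median survival time expressed as %T/C (>125 significant); "cure" defined as 30-day survival.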

The subject of data set [5] is P388. The data set can be described thus: Antitumor activity against mouse P388 cells allografted in female CDF1 mouse assessed as disease cures by measuring 30-days host survival at 50 mg/kg, ip administered daily for 9 days as saline with Tween-80 solution starting 24 hrs after tumor inoculation relative to control. It counts as functional. To be noted: route intraperitoneal. The procedure, abridged: as §2

Data set [6] concerns P388. The data set can be described thus: Antitumor activity against mouse P388 cells allografted in female CDF1 mouse assessed as disease cures by measuring 30-days host survival at 25 mg/kg, ip administered daily for 9 days as saline with Tween-80 solution starting 24 hrs after tumor inoculation relative to control. It counts as functional. To be noted: route intraperitoneal. The procedure, abridged:
as §2

In data set [7] the test system is P388. The data set can be described thus: Antitumor activity against mouse P388 cells allografted in male CDF1 mouse assessed as disease cures by measuring 30-days host survival at 50 mg/kg, ip administered daily for 9 days as saline with Tween-80 solution starting 24 hrs after tumor inoculation relative to control. The conditions noted are these: route intraperitoneal. It counts as functional. In short, it runs like this: as §2

The test system of data set [8] is P388. Briefly: Antitumor activity against mouse P388 cells allografted in male CDF1 mouse assessed as disease cures by measuring 30-days host survival at 25 mg/kg, ip administered daily for 9 days as saline with Tween-80 solution starting 24 hrs after tumor inoculation relative to control. It counts as functional. To be noted: route intraperitoneal. In short, it runs like this: as §2

The subject of data set [9] is P388. The data set can be described thus: Antitumor activity against mouse P388 cells allografted in male CDF1 mouse assessed as disease cures by measuring 30-days host survival at 100 mg/kg, ip administered daily for 9 days as saline with Tween-80 solution starting 24 hrs after tumor inoculation relative to control. The conditions noted are these: route intraperitoneal. It counts as functional. In short, it runs like this: as §2

In data set [10] the test system is P388. Briefly: Antitumor activity against mouse P388 cells allografted in male CDF1 mouse assessed as disease cures by measuring 30-days host survival at 400 mg/kg, ip administered daily for 9 days as saline with Tween-80 solution starting 24 hrs after tumor inoculation relative to control. It counts as functional. To be noted: route intraperitoneal. In short, it runs like this: as §2

Data set [11] deals with P388. Briefly: Antitumor activity against mouse P388 cells allografted in male CDF1 mouse assessed as disease cures by measuring 30-days host survival at 200 mg/kg, ip administered daily for 9 days as saline with Tween-80 solution starting 24 hrs after tumor inoculation relative to control. It counts as functional. The conditions noted are these: route intraperitoneal. The procedure, abridged:
as §2

The test system of data set [12] is P388. The data set can be described thus: Antitumor activity against mouse P388 cells allografted in female CDF1 mouse assessed as change in body weight at 100 mg/kg, ip administered daily for 9 days as saline with Tween-80 solution starting 24 hrs after tumor inoculation. It counts as functional. The conditions noted are these: route intraperitoneal. In short, it runs like this:
(§3)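 Ascitic fluid carrying P388 cells was inoculated ip. Compound was given ip in nine daily doses, starting 24 h after inoculation, in Klucel (hydroxypropylcellulose) suspension or in saline with Tween-80. Body-weight difference (treated minus control) was recorded on day 5. Survival was scored as %T/C of median survival time, and 30-day survival counted as cure.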

Data set [13] relates to P388. The data set can be described thus: Antitumor activity against mouse P388 cells allografted in female CDF1 mouse assessed as change in body weight at 50 mg/kg, ip administered daily for 9 days as saline with Tween-80 solution starting 24 hrs after tumor inoculation. It counts as functional. The conditions noted are these: route intraperitoneal. In short, it runs like this: as §3

Data set [14] deals with P388. Briefly: Antitumor activity against mouse P388 cells allografted in female CDF1 mouse assessed as change in body weight at 25 mg/kg, ip administered daily for 9 days as saline with Tween-80 solution starting 24 hrs after tumor inoculation. To be noted: route intraperitoneal. It counts as functional. In short, it runs like this: as §3
Data set [15] deals with P388. Briefly: Antitumor activity against mouse P388 cells allografted in male CDF1 mouse assessed as change in body weight at 50 mg/kg, ip administered daily for 9 days as saline with Tween-80 solution starting 24 hrs after tumor inoculation. It counts as functional. The conditions noted are these: route intraperitoneal. In short, it runs like this:
as §3

In data set [16] the test system is P388. The data set can be described thus: Antitumor activity against mouse P388 cells allografted in male CDF1 mouse assessed as change in body weight at 25 mg/kg, ip administered daily for 9 days as saline with Tween-80 solution starting 24 hrs after tumor inoculation. It counts as functional. The conditions noted are these: route intraperitoneal. In short, it runs like this: as §3

Data set [17] has as its system P388. Briefly: Antitumor activity against mouse P388 cells allografted in male CDF1 mouse assessed as change in body weight at 100 mg/kg, ip administered daily for 9 days as saline with Tween-80 solution starting 24 hrs after tumor inoculation. It counts as functional. To be noted: route intraperitoneal. The procedure, abridged:
as §3

Data set [18] concerns P388. The data set can be described thus: Antitumor activity against mouse P388 cells allografted in male CDF1 mouse assessed as change in body weight at 400 mg/kg, ip administered daily for 9 days as saline with Tween-80 solution starting 24 hrs after tumor inoculation. It counts as functional. To be noted: route intraperitoneal. In short, it runs like this: as §3
Data set [19] relates to P388. Briefly: Antitumor activity against mouse P388 cells allografted in male CDF1 mouse assessed as change in body weight at 200 mg/kg, ip administered daily for 9 days as saline with Tween-80 solution starting 24 hrs after tumor inoculation. It counts as functional. To be noted: route intraperitoneal. The procedure, abridged:
as §3

Data set [20] concerns Mus musculus. The data set can be described thus: Toxicity in female CDF1 mouse allografted with mouse P388 cells assessed as animal survival at 100 mg/kg, ip administered daily for 9 days as saline with Tween-80 solution starting 24 hrs after tumor inoculation. It counts as organism-based. More on the design: dose 100 mg/kg, route intraperitoneal. To be noted: in vivo. The procedure, abridged:
as §1

Data set [21] deals with Mus musculus. Briefly: Toxicity in female CDF1 mouse allografted with mouse P388 cells assessed as animal survival at 50 mg/kg, ip administered daily for 9 days as saline with Tween-80 solution starting 24 hrs after tumor inoculation. To be noted: in vivo. It counts as organism-based. More on the design: dose 50 mg/kg, route intraperitoneal. The procedure, abridged:
as §1

For data set [22], the system named is Mus musculus. Briefly: Toxicity in female CDF1 mouse allografted with mouse P388 cells assessed as animal survival at 25 mg/kg, ip administered daily for 9 days as saline with Tween-80 solution starting 24 hrs after tumor inoculation. It counts as organism-based. More on the design: dose 25 mg/kg, route intraperitoneal. The conditions noted are these: in vivo. In short, it runs like this:
as §1

For data set [23], the system named is Mus musculus. Briefly: Toxicity in male CDF1 mouse allografted with mouse P388 cells assessed as animal survival at 50 mg/kg, ip administered daily for 9 days as saline with Tween-80 solution starting 24 hrs after tumor inoculation. It counts as organism-based. More on the design: dose 50 mg/kg, route intraperitoneal. To be noted: in vivo. The procedure, abridged:
as §1

Data set [24] concerns Mus musculus. The data set can be described thus: Toxicity in male CDF1 mouse allografted with mouse P388 cells assessed as animal survival at 25 mg/kg, ip administered daily for 9 days as saline with Tween-80 solution starting 24 hrs after tumor inoculation. It counts as organism-based. More on the design: dose 25 mg/kg, route intraperitoneal. To be noted: in vivo. The procedure, abridged: as §1

By T/C is commonly meant the result in the treated group divided by that in the control group, in per cent. As for `O=C(NC1CCCCC1)OCc1c(COC(=O)NC2CCCCC2)c(-c2ccc(Cl)c(Cl)c2)n2c1CCC2`, the Activity result in the data set on Mus musculus [1] was “Non-toxic”; in the data set with Mus musculus [2], “Non-toxic”; in the data set with Mus musculus [3], “Non-toxic”; in the data set on P388 [12] it was -2.5 g; in the data set with P388 [13] it was -2 g; in the data set with P388 [14] it was -1.1 g. For the same molecule, the Activity is recorded as -0.6 g in the data set on P388 [15]; -0.6 g with P388 [16]; -1.2 g in the data set on P388 [17]; -4 g with P388 [18]; -2.8 g with P388 [19]; “Non-toxic” in the data set on Mus musculus [20]. In addition, the Activity result with Mus musculus [21], in the data set on Mus musculus [22], with Mus musculus [23] and in the data set with Mus musculus [24] was “Non-toxic” in each case. In addition, the T/C in the data set with P388 [4] is listed as 212%; in the data set on P388 [5] it was 174%; in the data set on P388 [6] it was 168%; with P388 [7] it was 166%; in the data set with P388 [8] it was 150%; in the data set on P388 [9], 187%. The results for the T/C in the data set on P388 [10] and in the data set on P388 [11] were 79% and 91%, respectively.
